Screens: PubChem BioAssay, several laboratories
STAT1 activator: increases IFN-gamma driven STAT1 reporter signal. AID 932. actives 2.6% (n = 200,000). activation (% of control), % at 5.5 µM. NIH 3T3 STAT1-luciferase reporter, luminescence; 100% = IFN-gamma alone, no compound;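 active means activation above the screen-wide mean activation plus 3 SD, cut at about 130% in these data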;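 further: raw ratio to IFN-gamma control signal so 100% means no change and 0% no light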
PERK inhibitor: inhibitors of human PERK kinase. Q9NZJ5. CHO PERK-DD fusion, SEAP luminescence translation reporter. inhibition, % at 5.6 µM. actives 0.17% (n = 220,000). AID 1416;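 active means inhibition above the mean inhibition of all tested compounds plus 3 SD, set separately per screening campaign, cut at about 2.9% in these data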;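 further: PERK kinase domain activated by AP20187 dimerizer at 100 nM; 0% = DMSO with dimerizer and 100% = rapamycin at 8.4 µM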
AHR activator: activators of human aryl hydrocarbon receptor. P35869. actives 2.5% (n = 320,000). activation, % at 5 µM. AHR-responsive luciferase reporter cells, luminescence; in the data active means activation above about 47%;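 further: 0% = vehicle wells and 100% = reference agonist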
NF-kB neuron act: compounds increasing NF-kB expression in human neuronal cells; NF-kB reporter expression; stronger effect = higher value; actives 1.6% (n = 190,000); fold change at 12.5 µM; in the data active means fold change above about 3.3
APP 5'UTR act: activates APP 5'UTR luciferase reporter; actives 1% (n = 190,000); SH-SY5Y APP 5'UTR luciferase reporter, luminescence; zero percent = DMSO vehicle wells; AID 1276; activation, % at 2 µM;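 active means activation above a set limit, based on mean plus 3 SD of controls, cut at about 140% in these data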
MDM2 E3 inh: inhibitors of human Mdm2 E3 ubiquitin ligase; actives 0.11% (n = 210,000); Q00987; AID 1230; signal enhancement, % at 5 µM; cell-based MDM2 ubiquitination luciferase reporter, 2 h; 0 = plate control, 100 = twice control, blank-subtracted;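 active means signal enhancement of 30% or more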;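 further: luminescence tracks abundance of the self-degrading MDM2-luciferase fusion protein; higher signal means inhibition of MDM2 E3 ligase activity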
Target sequence (Q00987 whole entry, looked up, the tested form may be a part): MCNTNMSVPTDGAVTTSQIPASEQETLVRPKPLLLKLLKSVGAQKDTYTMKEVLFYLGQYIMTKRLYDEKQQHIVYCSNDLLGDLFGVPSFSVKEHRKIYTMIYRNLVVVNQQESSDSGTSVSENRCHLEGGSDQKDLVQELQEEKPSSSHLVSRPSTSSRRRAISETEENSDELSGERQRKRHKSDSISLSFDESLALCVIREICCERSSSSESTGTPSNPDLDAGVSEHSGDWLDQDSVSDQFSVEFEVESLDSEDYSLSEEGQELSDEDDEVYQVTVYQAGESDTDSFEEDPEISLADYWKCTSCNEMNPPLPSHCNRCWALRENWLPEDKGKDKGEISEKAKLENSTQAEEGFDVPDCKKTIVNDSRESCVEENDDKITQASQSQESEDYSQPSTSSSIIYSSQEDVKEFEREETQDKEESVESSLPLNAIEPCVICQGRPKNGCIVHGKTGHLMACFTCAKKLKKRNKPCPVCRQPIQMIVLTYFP
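Material: Stable MDM2–luciferase fusion reporter cells | Amount: 2000 cells seeded into each well | Dosing: One concentration, 5 µM, with 0.2% DMSO | Incubation: 4 h cell settling then 2 h compound exposure, 37 °C | Measured by: Luciferase luminescence | Read-out basis: % enhancement relative to plate controls after blank subtraction | Benchmarks: Control and blank well means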
An asterisk follows results filed as active; . = not tested or not shown. A selection: hits, their analogues and other compounds. The true share with any hit is near 4.5%.

SMILES	STAT1 activator	PERK inhibitor	AHR activator	NF-kB neuron act	APP 5'UTR act	MDM2 E3 inh
FC(F)(F)c1cnc(-c2cnc(-c3ccncc3)nc2)c(Cl)c1	140*	0	-6	0.7	58	9
CCOc1cc(/C=C2\SC(=O)N=C2N)ccc1O	95	0	48*	1.2	-6	-17
O=C(CCc1ccc(S(=O)(=O)N2CCOCC2)cc1)Nc1ccc(F)c(F)c1F	.	.	5	.	.	.
COc1ccc(/C=C/C(=O)N2CCN(S(=O)(=O)c3ccccc3)CC2)cc1OC	138*	-1	3	0.89	7	-90
Cc1ccc2nc(SCC(=O)N3CCOCC3)[nH]c2c1	132*	0	24	2.6	80	-4
COc1cc(C(C)=O)ccc1COc1ccc(C(=O)O)cc1OC	.	-1	-2	.	.	-81
Cc1nc(SCC(=O)c2cccs2)c2oc3ccccc3c2n1	116	-1	72*	1.6	19	-4
Cc1nc(-c2ccc(F)cc2)c(CC(=O)NCC(=O)Nc2ccc(F)c(F)c2)s1	.	.	2	.	.	.
Cc1ccc(-c2csc3ncnc(Nc4ccc(N5CCOCC5)cc4)c23)cc1	91	0	78*	0.83	-5	-15
CCn1ncc(Br)c1C(=O)Nc1ccccc1C(=O)OC	96	0	0	.	-19	.
O=C(NCCN1CCN(c2ccccc2)CC1)c1cccc(Cl)c1	.	.	1	.	.	.
CCC(=O)N1c2ccc(S(=O)(=O)N3CCN(c4ccccc4Cl)CC3)cc2CC1C (stereo unspecified)	.	.	2	.	.	.
Cc1c(O)cc2c(c1O)C(=O)CC(c1ccccc1)O2 (stereo unspecified)	.	.	79*	.	.	-29
CC(Cc1cccnc1)NC(=O)c1ccccc1OC1CCN(S(C)(=O)=O)CC1 (stereo unspecified)	103	1	10	1.1	5	-4
O=C(NCc1ccccc1)c1ccc(NC(=O)C2CCCO2)cc1 (stereo unspecified)	.	.	-4	.	.	.
Cc1ccc(NC(=S)NCc2ccc(S(N)(=O)=O)cc2)cc1Cl	96	1	0	0.97	3	-15
O=C(C1CCN(S(=O)(=O)c2ccccc2F)CC1)N1CCN(Cc2ccc3c(c2)OCO3)CC1	.	.	-1	.	.	.
CCCn1nnc(NC(=O)c2ccc(Cl)cc2Cl)n1	131*	0	13	2	58	-24
Cc1ccc(C)c(S(=O)(=O)N/N=C/c2ccc(F)cc2)c1	102	2	74*	1.1	4	-18
c1ccc(CNc2nc(-c3cccnc3)cs2)cc1	112	0	19	2.1	8	-14
COc1ccc(O)c(/C=C2/SC(=S)N(Cc3ccccc3)C2=O)c1	.	.	3	.	.	.
O=C(c1cnn(-c2cccc(F)c2)c1)c1ccccc1O	.	.	5	.	.	.
Cn1cc([N+](=O)[O-])c(C(=O)N/N=C\c2c[nH]c3ccccc23)n1	103	1	44	1.2	-2	-19
COc1ccc(C(=O)Nc2ccc(C3CC3(Cl)Cl)cc2)cc1 (stereo unspecified)	118	1	-4	.	62	-2
COc1cc(C(CCN2CCCC2)c2c(OC)cc(OC)c3c(-c4ccccc4)cc(=O)oc23)cc(OC)c1OC (stereo unspecified)	.	.	2	.	.	8
SMILES	STAT1 activator	PERK inhibitor	AHR activator	NF-kB neuron act	APP 5'UTR act	MDM2 E3 inh
O=C(OCC(=O)N1CCOCC1)c1ccccc1OCc1ccccc1	.	.	0	.	.	.
CC(C)(C)CN1CCN(CC#Cc2ccccc2)CC1CCO (stereo unspecified)	.	.	59*	.	.	.
O=C(N/N=C/c1cccs1)c1ccc2c(c1)OCO2	129*	0	36	1	104	-35
Clc1ccccc1-c1nn2c(Cn3cnc4ccccc43)nnc2s1	99	-2	16	0.75	-19	-21
CN(C)S(=O)(=O)Oc1ccsc1C(=O)Nc1cccc(Cl)c1	95	-1	22	0.96	2	-2
O=C(Nc1ccc(N2CCOCC2)c(Cl)c1)c1ccco1	149*	0	7	3.4*	113	-31
